# MC4R ag barr: agonists of human melanocortin 4 receptor (MC4R) beta-arrestin | 360,000 compounds, 0.98% hits | activation, % at 8.9 µM | U2OS MC4R beta-arrestin complementation, luminescence; percent of melanotan II response, DMSO zero | P32245 | AID 540308;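 active = activation above a per-plate cutoff, the mean activation of sample wells on that plate plus 3 SD, cut at about 8% in these data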
# NLRP3 yeast inh: inhibitors of NALP3 inflammasome in yeast; Yeast reconstituted NLRP3/ASC/caspase-1, beta-gal luminescence, 24 h; inhibition, % at 10 µM; 330,000 compounds, 0.39% hits; AID 2825;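 active = inhibition of 50% or more; inactive = inhibition below 50%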;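 note: plate controls were induced DMSO wells for no effect and uninduced yeast grown without galactose for full effect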
# TbMetRS inhib: blocks T. brucei methionyl-tRNA synthetase activity; purified T. brucei MetRS, ATP depletion, Kinase-Glo luminescence; inhibition, % at 11.9 µM; 360,000 compounds, 0.4% hits; AID 624268;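 active = inhibition above a per-plate cutoff of the control wells' mean inhibition plus 3 SD, cut at about 5.5% in these data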;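 note: 0% = DMSO wells median and 100% = median of wells with control inhibitor compound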
#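 Dosing: 11.9 µM single point; system: parasite MetRS enzyme; technique: luminescence of leftover ATP; times: 15 min enzyme-compound preincubation, 2 h reaction, 10 min detection, 25 °C; replicates: each compound tested once; read-out basis: percent inhibition relative to median high and low control wells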
# MC4R antagonist: blocks human MC4R cAMP signaling; P32245; MC4R-expressing cells, MTII-stimulated cAMP, LANCE TR-FRET; inhibition, % at 6.5 µM; 360,000 compounds, 0.48% hits;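 active = inhibition above its plate's cutoff, the mean of tested wells on that plate plus 3 SD, cut at about 29% in these data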;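 note: 0% = Melanotan II alone and 100% = Melanotan II plus saturating MCL0020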
#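 Material: U2OS-MC4R stable cell line | Reagent: Melanotan II challenge after compound preincubation | Doses: One concentration, 6.5 µM nominal | Incubation: 30-min compound preincubation, 1-h Melanotan II challenge, 1-h detection, room temperature | Signal: TR-FRET cAMP assay | Replicates: One well per compound, no replicates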
# NALP1 yeast inh: NALP1 inhibition | S. cerevisiae NALP1/ASC/caspase-1 growth, X-gal OD620, 72 h | inhibition, % at 10 µM | 280,000 compounds, 0.61% hits; in the data active = inhibition mostly above about 24%, no sharp cut-off; inactive = mostly below about 32%
# A1 inh: inhibitors of the anti-apoptotic protein A1, read as caspase activation. MEF A1-2A-BIM cells, Caspase-Glo 3/7 luminescence, 3 h; percent of clofoctol response, vehicle zero. 330,000 compounds, 0.066% hits. caspase activation, % (concentration not given with the values);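 active = over half of replicate activation scores above 10%, or exactly half above 10 with the replicate mean above 10; inconclusive = replicate mean below 10 yet half the replicates above 10; inactive = over half of replicates below 10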
# MC4R barr conf: human MC4R beta-arrestin agonism confirmation; AID 602192; U2OS MC4R beta-arrestin recruitment, luminescence; scaled DMSO 0%, Melanotan II 100%; shares compounds with MC4R ag barr; activation, % at 8.9 µM; 2,400 compounds, 31% hits;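 active = mean activation across replicates above the hit cutoff set in the earlier primary screen, cut at about 8% in these data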
# MOR-DOR barr ag: OPRM1-OPRD1 heterodimer agonism counter-screen | AID 602194 | shares compounds with MC4R ag barr | U2OS PathHunter beta-arrestin, beta-gal luminescence; percent of deltorphin B response, DMSO zero | 2,400 compounds, 5.8% hits | activation, % at 9.2 µM;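 active = mean activation across replicates exceeds the hit threshold derived in the earlier primary screen, cut at about 18% in these data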;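 note: 100% = deltorphin B at 0.9 µM final and 0% = DMSO alone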
# Target sequence (P35372 whole entry, looked up): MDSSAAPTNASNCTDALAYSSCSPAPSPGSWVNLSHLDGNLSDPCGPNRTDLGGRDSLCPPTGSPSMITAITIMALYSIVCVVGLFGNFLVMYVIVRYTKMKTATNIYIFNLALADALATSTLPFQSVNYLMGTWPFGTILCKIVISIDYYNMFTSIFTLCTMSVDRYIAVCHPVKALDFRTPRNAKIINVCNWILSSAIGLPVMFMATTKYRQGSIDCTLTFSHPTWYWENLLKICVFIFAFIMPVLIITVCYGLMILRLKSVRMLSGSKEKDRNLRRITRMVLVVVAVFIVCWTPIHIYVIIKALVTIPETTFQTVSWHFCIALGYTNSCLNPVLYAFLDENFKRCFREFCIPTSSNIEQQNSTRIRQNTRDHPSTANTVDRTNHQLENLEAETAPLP
# Target sequence (P41143 whole entry, looked up): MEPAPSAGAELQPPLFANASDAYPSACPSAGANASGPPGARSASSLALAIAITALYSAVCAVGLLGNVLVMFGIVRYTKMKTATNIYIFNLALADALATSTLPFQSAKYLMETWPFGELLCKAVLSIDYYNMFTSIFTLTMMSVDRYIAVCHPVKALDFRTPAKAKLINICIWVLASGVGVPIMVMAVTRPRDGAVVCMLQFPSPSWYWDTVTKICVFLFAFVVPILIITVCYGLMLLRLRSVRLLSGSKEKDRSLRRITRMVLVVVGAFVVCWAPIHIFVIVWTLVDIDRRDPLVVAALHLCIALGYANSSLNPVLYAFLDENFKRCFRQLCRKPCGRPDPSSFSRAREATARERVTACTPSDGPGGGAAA
# The depositor's hits bear a star; ? = inconclusive; . = not tested or not shown. Rows were chosen to be rich in hits. Some 2.5% of all compounds tested hit in one or more screens of this group.
SMILES,MC4R ag barr,NLRP3 yeast inh,TbMetRS inhib,MC4R antagonist,NALP1 yeast inh,A1 inh,MC4R barr conf,MOR-DOR barr ag
Cc1ccc([N+](=O)[O-])cc1NC(=O)c1ccc(CSc2ccccc2)cc1,14*,21,0,5,17,-1,7,4
CC(=O)Nc1cc(-c2ccc(N(C)C)cc2)cn2c(-c3ccc(F)c(Cl)c3)cnc12,71*,.,0,2,.,.,200*,10
CCOc1cc(/C=N/NC(=O)CSc2nnc(C)s2)ccc1OCc1ccccc1Cl,11*,3,0,13,31,?,5,7
CC(=O)Nc1cc(-c2cccnc2)cn2c(-c3cccc(C(F)(F)F)c3)cnc12,28*,.,0,5,.,.,29*,2
Cc1cccc(S(=O)(=O)Nc2ccc(-c3nc4ccc(C)cc4s3)cc2)c1,16*,33,-1,0,30,0,0,2
Cc1[nH]c2ccccc2c1C(=O)COC(=O)c1nccnc1N,0,19,0,-7,.,-1,.,.
O=C(Cc1ccc(S(=O)(=O)N2CCOCC2)s1)N1CCN(S(=O)(=O)c2ccc(Cl)cc2)CC1,-2,3,0,-8,.,0,.,.
CC(C)(C)C1=CC(=Nc2ccccc2N)C=C(C(C)(C)C)C1=O,-1,2,-3,23,25,0,.,.
COc1cc(S(=O)(=O)N2CCN(Cc3cccs3)CC2)ccc1NC(C)=O,-2,6,0,4,.,0,.,.
Oc1ccc(N2CCN(c3ncnc4sc(-c5ccccc5)cc34)CC2)cc1,48*,.,0,4,14,.,34*,12
COc1ccc(CNC(=O)Nc2nc(C(N)Cc3ccc(C(F)(F)F)cc3)cs2)cc1 (stereo not drawn),16*,.,0,-7,.,.,17*,12
COc1ccc(/C=C2/N=C(SCC(=O)Nc3cc(C)on3)N(c3ccccc3)C2=O)cc1,11*,.,-1,-7,27,1,5,5
CCOC(=O)Cn1c(=NC(=O)c2nc3ccccc3s2)sc2cc(S(N)(=O)=O)ccc21,12*,10,-1,28,34,0,1,3
O=C1CCC(C(=O)N2CCCCO2)CN1Cc1ccc(Cl)cc1 (stereo not drawn),-2,6,0,3,2,1,.,.
O=C(NCc1ccccc1Cl)c1ccc2c(c1)SC1=NS(=O)(=O)CCN12,-1,2,0,22,12,0,.,.
Cc1cccc2c1nc(-c1ccccc1)n1nnnc21,13*,-32,-1,-4,14,1,2,4
CCOC(=O)c1cccc(Nc2nc(-c3cccnc3)nc3ccccc23)c1,12*,23,0,5,25,0,6,7
Cc1cccc(/C=N/NC(=O)c2cc(Br)ccc2OCc2ccccc2)n1,13*,7,4,9,-7,-1,-4,5
CN1CCN(c2ccc(NC(=O)c3sc4ccccc4c3Cl)cc2)CC1,-3,35,0,6,17,0,.,.
COCCn1c(=O)[nH]c2cc(C(=O)Nc3ccc(OC)c(Cl)c3)ccc2c1=O,-1,-2,0,5,19,1,.,.
CCCCc1nc2sc3c(SCC(=O)NCc4ccco4)ncnc3c2c2c1CCC2,14*,0,0,16,0,1,2,4
C=C(C)c1cccc(C(C)(C)NC(=O)N(Cc2ccccc2)Cc2ccco2)c1,17*,8,0,1,2,0,-1,5
COc1ccc(NC(=O)COC(=O)c2cc3c(s2)CCC3)cc1,7,26,0,11,.,1,.,.
Cc1nn(-c2nc3ccccc3s2)c(N)c1Sc1ccc(F)cc1,15*,6,0,0,-2,-3,1,4
COc1ccc(S(=O)(=O)N2CCOCC2)cc1NC(=O)c1ccccc1-c1ccc(C(F)(F)F)cc1,10*,9,1,18,12,0,0,2
SMILES,MC4R ag barr,NLRP3 yeast inh,TbMetRS inhib,MC4R antagonist,NALP1 yeast inh,A1 inh,MC4R barr conf,MOR-DOR barr ag
Fc1ccc(Nc2nc(NCc3cccs3)nc3ccsc23)cc1,2,.,0,14,.,.,.,.
Cc1ccc(C2=NN(S(=O)(=O)c3ccccc3)C(c3ccccc3O)C2)cc1 (stereo not drawn),12*,.,0,11,7,.,9.7*,11
C=C(C)C(=O)Nc1ccc2nn(-c3ccccc3O)nc2c1,-1,.,0,-2,.,.,.,.
Cc1cccc(NC(=O)c2nc[nH]c2C(=O)NCCCCCNC(=O)OC(C)(C)C)c1,9.7*,12,0,6,.,-2,-3,9
O=C1c2ccccc2C(c2nnnn2Cc2ccccc2)N1CCc1ccc(O)cc1 (stereo not drawn),.,.,-1,.,.,.,.,.
Cc1cc(NC(=O)CSc2nc(C)c(C)n2CC(C)C)no1,-1,18,-1,7,.,0,.,.
CC(=O)Nc1cc(-c2ccc(N3CCN(C)CC3)cc2)cn2c(-c3ccccc3)cnc12,0,.,0,-6,.,.,.,.
COc1ccc(-c2cc(NC(C)=O)c3ncc(-c4ccccc4)n3c2)cc1OC,5,.,0,-4,.,.,.,.
COc1nc(-c2ccccc2)ccc1-c1noc(-c2ccco2)n1,31*,29,0,2,40,-6,0,3
CCc1nnc(NC(=O)c2ccc(COc3cccc(C)c3)o2)s1,14*,13,0,19,15,1,3,2
CCC(=O)N1CCC1(C)C(=O)Nc1ccc2scnc2c1 (stereo not drawn),0,.,0,-1,.,.,.,.
CCOc1ccc(C(=O)NC2CCN(C(=O)Nc3ccc(F)cc3)CC2)cc1,-2,10,0,12,10,1,.,.
O=C1OC(c2ccccc2)(c2ccc(O)cc2)c2ccccc21 (stereo not drawn),55*,.,0,4,.,.,48*,4
CCOC(=O)[C@H]1[C@H]2COc3cc(OC)ccc3[C@@H]2N2C(=O)c3c(C)cc(C)cc3NC(=O)[C@@]12C,-1,19,0,4,.,0,.,.
COc1ccc(-c2csc(NC3=NCCCCC3)n2)cc1,0,31,0,15,4,1,.,.
CCC(C(=O)OCC(=O)N(C)c1c(N)n(Cc2ccccc2)c(=O)[nH]c1=O)c1ccccc1 (stereo not drawn),-4,7,0,5,.,0,.,.
CCOc1ccc(Cl)cc1S(=O)(=O)N1CCN(c2ccc(C)c(C)c2)CC1,-1,17,-1,-1,6,0,.,.

# Screening results (PubChem)
